Active and inactive are the calls of the source. No cut-off for these calls is given here. Some results are limits rather than exact numbers.

Data set [1] relates to HEK293. Description: Induction of morphological changes in HEK293 cells assessed as cell shrinkage at 100 uM measured over 30 mins. The format is cell-based. Particulars: human, hek293, 0.5 h.
Data set [2] deals with HEK293. Description: Inhibition of Galphao interaction with GFP-fused RGS17 (unknown origin) deltaN mutant expressed in HEK293 cells assessed as increase in RGS17 deltaN mutant localization at cytoplasm at 100 uM up to 30 mins by confocal microscopic analysis. Particulars: Homo sapiens. The format is cell-based. The method, boiled down: (§1)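 HEK293T cells plated at 25 000 per well on poly-D-lysine glass and kept overnight at 37 °C, 5% CO2. Next day cotransfected with hGαo (pcDNA3.1) and GFP-RGS17 N (Lipofectamine 2000). After 24 h, cells moved to serum-free, phenol-red-free DMEM and given compound (final 0.07–0.8% DMSO). Live confocal imaging; ImageJ cross-sectional intensity analysis, each T=final image normalised to the T=0 maximum.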

Data set [3] has as its system HEK293. Description: Inhibition of Galphao interaction with GFP-fused RGS17 (unknown origin) deltaN mutant expressed in HEK293 cells assessed as disruption of RGS17 localization at cell membranes at 100 uM up to 30 mins by confocal microscopic analysis. The format is cell-based. The settings on record: Homo sapiens. An outline of the steps: as §1
Data set [4] deals with T1, Regulator of G-protein signaling 17 (Homo sapiens) (UniProt Q9UGC6).
T1 sequence (whole entry): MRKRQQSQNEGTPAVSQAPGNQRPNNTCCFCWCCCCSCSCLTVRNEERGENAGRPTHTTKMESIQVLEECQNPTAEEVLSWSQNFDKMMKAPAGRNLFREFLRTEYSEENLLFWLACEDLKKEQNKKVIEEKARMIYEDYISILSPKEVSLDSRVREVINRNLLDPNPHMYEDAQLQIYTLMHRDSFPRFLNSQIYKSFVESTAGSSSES
Briefly: Binding affinity to RGS17 (unknown origin) assessed as covalent adduct formation at 100 uM after 72 hrs by ESI-MS analysis. The method, boiled down: (§2)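 RGS17 N (1ZV4 construct, 20 μM) in 25 mM HEPES, 100 mM NaCl, 5% DMSO, pH 8, incubated with or without 100 μM compound at 4 °C for 72 h. Then dialysed twice against 25 mM NH4HCO3 at 4 °C for 24 h to strip noncovalent ligand, followed by ESI-TOF mass analysis for adducted species.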

The target in data set [5] is Regulator of G-protein signaling 17 (Homo sapiens, UniProt Q9UGC6, C117A). Briefly: Inhibition of RGS17 (unknown origin) C117A mutant interaction with biotinylated Galphao after 30 mins in presence of AMF and GDP by AlphaScreen assay. The method, boiled down:
(§3)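 AlphaScreen assay: RGS17 (WT or C117A) on anti-GST beads, 10 nM final, preincubated 30 min with compound (half-log series, 100 μM to 1 nM final). Gαo-biotin on streptavidin beads then added with AMF and GDP, 10 nM final. Negative controls lacked AMF. Data n = 3, run at least in duplicate.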

For data set [6], the target named is T2, Regulator of G-protein signaling 17 (Homo sapiens, UniProt Q9UGC6).
T2 sequence (Q9UGC6 whole entry): T1 sequence (whole entry)
Description: (§4) Inhibition of wild type GST-tagged RGS17 (unknown origin) interaction with biotinylated Galphao after 30 mins in presence of AMF and GDP by AlphaScreen assay. The method, boiled down:
as §3

Data set [7] concerns the target T1, Regulator of G-protein signaling 17 (Homo sapiens). The data set is described as §4. The method, boiled down: as §3
Data set [8] deals with HEK293. Briefly: Induction of morphological changes in HEK293 cells assessed as cell shrinkage at 100 uM. The settings on record: human, hek293, 100 µM. The format is cell-based.
For data set [9], the system named is HEK293. Briefly: Inhibition of Galphao interaction with GFP-fused RGS17 (unknown origin) deltaN mutant expressed in HEK293 cells assessed as increase in RGS17 deltaN mutant localization at cytoplasm at 10 uM up to 20 mins by confocal microscopic analysis. The format is cell-based. Particulars: Homo sapiens. The method, boiled down:
(§5)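 HEK293T cells plated at 25 000/well on poly-D-lysine glass-bottom wells and co-transfected (Lipofectamine 2000) with hGαo and N-terminal GFP-fused RGS17 ΔN. After 24 h, switched to serum-free, phenol-red-free DMEM and compound added (0.07–0.8% DMSO final). Imaged by confocal microscopy; cross-sectional fluorescence profiles at T=0 and T=final, each pair normalised to the highest T=0 intensity.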

The target in data set [10] is T1, Regulator of G-protein signaling 17 (Homo sapiens). Briefly: Binding affinity to RGS17 (unknown origin) assessed as molecular weight of covalent adduct at 100 uM after 72 hrs by ESI-MS analysis (reference value: 16232 Da). The method, boiled down:
as §2

Data set [11] deals with PC-3. Briefly: Growth inhibition of E-cadherin expressing human PC3 cells transfected with RGS17 at 31.6 to 56.2 uM after 1 hr by sulforhodamine B assay. The format is functional, cell-based.
Data set [12] is filed under the species Homo sapiens. Briefly: Growth inhibition of human TEM4-18 cells after 1 hr by sulforhodamine B assay. The format is functional.
The nature of data set [13]: Thiol reactivity of the compound assessed as cysteine adduct formation at 100 uM after 4 hrs in presence of N-Acetylcysteine by Ellman's method. The format is physicochemical. The method, boiled down: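 Ellman assay: N-acetylcysteine (100 μM) incubated with compound (100 μM, 1:1) for 4 h at 37 °C. DTNB (1 mM) then added and absorbance read at 412 nm against N-acetylcysteine alone; N-ethylmaleimide as thiol-reactive control; n = 3.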

Data set [14] concerns A549. Description: Growth inhibition of human A549 cells measured every 2 hrs over 6 days by live cell imaging based method. The format is functional. The method, boiled down:
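A549 cells harvested by trypsin, plated at 1000 cells/well in 24-well plates, left overnight to attach, then treated in triplicate with compound or matched DMSO (≤0.2% final). Confluence imaged live every 2 h over 6 days. Change in confluence relative to DMSO plotted against concentration. IC50 taken from a linear regression of each curve at 0.5 relative growth.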

For data set [15], the system named is RWPE-1. Briefly: Growth inhibition of human RWPE1 cells at 31.6 to 56.2 uM after 1 hr by sulforhodamine B assay. The format is cell-based. The settings on record: rwpe-1, 1 h.
Data set [16] in a line: Solubility of the compound in aqueous buffer solution. The format is physicochemical.
For data set [17], the system named is HEK293. Briefly: Induction of morphological changes in HEK293 cells assessed as plasma membrane blebbing at 100 uM. The format is cell-based. The settings on record: human, hek293, 100 µM.
For data set [18], the system named is HEK293. Briefly: Inhibition of Galpha0 interaction with GFP-fused RGS17 (unknown origin) deltaN mutant expressed in HEK293 cells assessed as increase in RGS17 deltaN mutant localization at cytoplasm at 100 uM up to 5 mins by confocal microscopic analysis. The settings on record: Homo sapiens. The format is cell-based. The method, boiled down: as §5
Data set [19] has as its system PC-3. Briefly: Growth inhibition of E-cadherin expressing human PC3 cells after 1 hr by sulforhodamine B assay. The format is functional, cell-based.
The target in data set [20] is T1, Regulator of G-protein signaling 17 (Homo sapiens). Briefly: Inhibition of RGS17 (unknown origin)-mediated CREB phosphorylation.
Data set [21] shares this target. Briefly: Binding affinity to RGS17 (unknown origin) assessed as change in chemical shift perturbations by NMR spectroscopic analysis.
The test system of data set [22] is HEK293. Briefly: Inhibition of Galphao interaction with GFP-fused RGS17 (unknown origin) deltaN mutant expressed in HEK293 cells assessed as increase in RGS17 deltaN mutant localization at cytoplasm at 10 uM up to 5 mins by confocal microscopic analysis. The settings on record: Homo sapiens. The format is cell-based. An outline of the steps: as §5
Data set [23] addresses T1, Regulator of G-protein signaling 17 (Homo sapiens). Description: Binding affinity to RGS17 (unknown origin) assessed as change in melting temperature by differential scanning fluorimetry.
Data set [24] addresses Guanine nucleotide-binding protein G(o) subunit alpha (Homo sapiens) (UniProt P09471). Description: Binding affinity to Galphao (unknown origin) assessed as change in melting temperature by differential scanning fluorimetry.
For data set [25], the target named is T2, Regulator of G-protein signaling 17. Description: Inhibition of RGS17 (unknown origin) GAP activity in presence of GTP by malachite green dye based assay.
Data set [26] deals with HEK293. Description: Inhibition of Galphao interaction with GFP-fused RGS17 (unknown origin) deltaN mutant expressed in HEK293 cells assessed as increase in RGS17 deltaN mutant localization at cytoplasm at 100 uM up to 20 mins by confocal microscopic analysis. The format is cell-based. Particulars: Homo sapiens. An outline of the steps:
as §1

Data set [27] concerns HEK293. Briefly: Inhibition of Galphao interaction with GFP-fused RGS17 (unknown origin) deltaN mutant expressed in HEK293 cells assessed as increase in RGS17 deltaN mutant localization at cytoplasm at 10 uM up to 30 mins by confocal microscopic analysis. The format is cell-based. Particulars: Homo sapiens. The method, boiled down:
as §1

The subject of data set [28] is A549. Description: Growth inhibition of human A549 cells up to 1 uM measured every 2 hrs over 6 days by live cell imaging based method. The format is functional. The method, boiled down: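 A549 cells trypsinised, counted and seeded at 1000 per well in 24-well plates, then allowed to attach overnight. Treated in triplicate up to 1 μM compound (≤0.2% DMSO, matched DMSO control). Confluence imaged every 2 h for 6 days by live-cell imaging. Confluence change relative to DMSO plotted against concentration; IC50 from linear regression at 0.5 relative growth.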

The target of data set [29] is T1, Regulator of G-protein signaling 17 (Homo sapiens). Description: Inhibition of Galphao interaction with GFP-fused full length RGS17 (unknown origin) expressed in HEK293 cells assessed as disruption of RGS17 localization at cell membranes at 100 uM after 10 mins by confocal microscopic analysis. The format is cell-based. An outline of the steps:
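HEK293T cells co-transfected with hGαo and N-terminal GFP-fused full-length RGS17, then treated with 100 μM compound in serum-free, phenol-red-free DMEM. RGS17 membrane localisation followed by confocal imaging at 0 and 10 min.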

Sequence of Regulator of G-protein signaling 17 (Homo sapiens, UniProt Q9UGC6, C117A) (Q9UGC6 whole entry C117A): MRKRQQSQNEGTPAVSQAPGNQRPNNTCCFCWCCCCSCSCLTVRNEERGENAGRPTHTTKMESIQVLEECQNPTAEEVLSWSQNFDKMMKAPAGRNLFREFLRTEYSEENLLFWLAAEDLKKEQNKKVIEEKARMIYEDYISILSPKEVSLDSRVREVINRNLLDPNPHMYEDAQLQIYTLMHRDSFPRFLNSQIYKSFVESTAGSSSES
Sequence of Guanine nucleotide-binding protein G(o) subunit alpha (Homo sapiens) (P09471 2-354 limits assumed): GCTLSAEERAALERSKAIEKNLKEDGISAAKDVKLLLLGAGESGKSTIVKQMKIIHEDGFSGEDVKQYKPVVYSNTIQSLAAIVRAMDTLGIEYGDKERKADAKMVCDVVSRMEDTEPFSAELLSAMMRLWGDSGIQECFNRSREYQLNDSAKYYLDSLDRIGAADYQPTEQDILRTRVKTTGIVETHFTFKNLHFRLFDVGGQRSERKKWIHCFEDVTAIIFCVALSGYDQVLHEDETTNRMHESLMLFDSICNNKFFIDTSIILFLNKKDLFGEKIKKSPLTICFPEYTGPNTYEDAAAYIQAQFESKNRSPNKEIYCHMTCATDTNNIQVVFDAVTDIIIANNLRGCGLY

With `Cc1ccc(-n2sc(=O)n(Cc3ccc(F)cc3)c2=O)cc1`, the Activity result in data set [1] is on record as “Toxic”. For the same compound, the inhibition result in [2] and in data set [3] was “inactive” each time.

With `CC1=C(O)C(=O)C=C2C1=CC=C1[C@@]2(C)CC[C@@]2(C)[C@@H]3C[C@](C)(C(=O)O)CC[C@]3(C)CC[C@]12C` [CELASTROL], the result in data set [4] was Active. For the same compound, the IC50 in data set [5] was above 100 µM; in data set [6], 10.5 µM; in data set [14] it was 690 nM. The inhibition entry in [7] was “Dose-dependent effect”. The Activity entry in [8] was “Non-Toxic”; in [10] it was 16200 Da; in data set [13] it was “Not Active”; in data set [17] it was “Non-Toxic”. Also, the inhibition result in data set [9], in data set [18] and in data set [22] was “Active” in each case. Moreover, the “growth inhibition (GI)” value in data set [11] was “inactive”. Moreover, the “growth inhibition (GI)” value was “Dose-dependent effect” in [12], “Toxic” in [15] and “Dose-dependent effect” in data set [19]. In addition, the solubility result in data set [16] is recorded as “Insoluble”. In data set [20], the inhibition result is “inactive”. The outcome in data set [21] and in [23] was inactive.

As for `CC(C)=CCC[C@]1(C)C=Cc2c(O)c3c(c(CC=C(C)C)c2O1)O[C@]12C(=C[C@@H]4C[C@H]1C(C)(C)O[C@@]2(C/C=C(/C)C(=O)O)C4=O)C3=O` [GAMBOGIC ACID], in data set [24], the outcome was Active. In addition, the IC50 in [25] is 10 µM.

Consider `O=c1c(-c2cc(O)c(O)c(O)c2)coc2cc(O)c(O)c(O)c12` [IRIGENOL], for which the outcome in [4], in data set [21] and in [23] was inactive. Moreover, the values for the IC50 in data set [5], in [6] and in data set [25] were 81.8 µM, 47.2 µM and 35 µM, respectively. In data set [7], the inhibition entry was “Dose-dependent effect”. Moreover, the inhibition result in data set [26] and in [27] was “Active” each time. For the same compound, the Activity entry in [8] is “Non-Toxic”; in data set [10], 16200 Da; in data set [13] it was “Active”; in data set [17], “Non-Toxic”. For the same compound, in [28], the “growth inhibition (GI)” value is “inactive”.

As for `C[n+]1cc2c3c(ccc2c2ccc4cc5c(cc4c21)OCO5)OCO3` [SANGUINARIUM], the result in data set [4], in data set [21] and in data set [23] was inactive. In addition, the IC50 is above 100 µM in data set [5], 72.8 µM in data set [6], 610 nM in data set [14] and 12 µM in data set [25]. Also, the inhibition result in data set [7] is “Dose-dependent effect”. The Activity entry in data set [8] was “Non-Toxic”; in data set [10] it was 16200 Da; in data set [13] it was “Active”; in [17], “Non-Toxic”. Besides, in data set [11], the “growth inhibition (GI)” value is “inactive”. Also, the “growth inhibition (GI)” value was “Dose-dependent effect” in data set [12], “Toxic” in data set [15] and “Dose-dependent effect” in data set [19]. For the same compound, the inhibition result in [27], in data set [18] and in data set [22] was “Active” throughout. Also, the inhibition entry in data set [29] and in data set [20] was “inactive” each time.

Source of the values: ChEMBL document CHEMBL4190223, “Natural Products Discovered in a High-Throughput Screen Identified as Inhibitors of RGS17 and as Cytostatic and Cytotoxic Agents for Lung and Prostate Cancer Cell Lines” (J Nat Prod, 2017).
